What was measured:
[1] = target: T1, C-C chemokine receptor type 3 (Homo sapiens, UniProt P51677); test: Agonist activity at CCR3 (unknown origin)
How it was run: (§1)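 β-arrestin assays run in both agonist and antagonist modes across a panel of 18 CXC and CC chemokine receptors.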

[2] = target: T1, C-C chemokine receptor type 3; test: Antagonist activity at CCR3 (unknown origin); how it was run: as §1
[3] = target: T2, C-C chemokine receptor type 4 (Homo sapiens, UniProt P51679); test: Agonist activity at CCR4 (unknown origin); how it was run: as §1
T2 sequence (P51679 whole entry): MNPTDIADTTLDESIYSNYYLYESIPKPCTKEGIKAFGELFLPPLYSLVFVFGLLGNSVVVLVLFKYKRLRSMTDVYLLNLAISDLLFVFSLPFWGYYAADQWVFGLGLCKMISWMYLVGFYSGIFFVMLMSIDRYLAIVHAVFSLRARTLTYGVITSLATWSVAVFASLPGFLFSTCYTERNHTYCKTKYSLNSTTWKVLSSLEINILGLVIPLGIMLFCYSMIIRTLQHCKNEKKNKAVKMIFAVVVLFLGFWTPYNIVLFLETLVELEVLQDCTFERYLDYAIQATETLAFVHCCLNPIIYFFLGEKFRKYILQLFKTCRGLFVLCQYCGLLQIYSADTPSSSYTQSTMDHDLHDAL

[4] = Ratio of brain dose normalized AUC (0 to 7 hrs) to […] dose normalized AUC (0 to 7 hrs), Kp of the compound in Han-Wistar SOA rat model at 2 mg/kg administered via oral gavage by UPLC/MS/MS analysis; format: ADME, organism-based
How it was run: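 Male Han-Wistar rats given a single 2 mg/kg oral gavage as a suspension in DMSO:1% methylcellulose (1:99). Blood was taken by cardiac puncture under isoflurane at 0.25–7 h, diluted 1:3 with water, and brains were homogenized in 3-fold PBS. Samples were extracted by acetonitrile protein precipitation and quantified by UPLC/MS/MS. Kp = brain DNAUC0-7h/blood DNAUC0-7h; Kp,uu = Kp×Fu,br/Fu,bl.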

[5] = target: T3, C-X-C chemokine receptor type 4 (Homo sapiens, UniProt P61073); test: Agonist activity at CXCR4 (unknown origin); how it was run: as §1
T3 sequence (P61073 whole entry): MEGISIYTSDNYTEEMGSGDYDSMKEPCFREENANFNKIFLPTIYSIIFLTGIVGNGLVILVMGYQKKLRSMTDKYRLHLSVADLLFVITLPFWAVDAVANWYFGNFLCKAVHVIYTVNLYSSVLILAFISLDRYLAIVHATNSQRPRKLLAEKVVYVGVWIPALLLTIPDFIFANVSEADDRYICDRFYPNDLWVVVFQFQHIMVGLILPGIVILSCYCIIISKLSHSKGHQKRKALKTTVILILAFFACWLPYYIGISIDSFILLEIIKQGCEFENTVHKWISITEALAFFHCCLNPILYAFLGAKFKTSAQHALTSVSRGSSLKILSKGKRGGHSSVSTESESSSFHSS

[6] = target: T4, C-X-C chemokine receptor type 1 (Homo sapiens, UniProt P25024); test: Antagonist activity at CXCR1 (unknown origin)
T4 sequence (P25024 whole entry): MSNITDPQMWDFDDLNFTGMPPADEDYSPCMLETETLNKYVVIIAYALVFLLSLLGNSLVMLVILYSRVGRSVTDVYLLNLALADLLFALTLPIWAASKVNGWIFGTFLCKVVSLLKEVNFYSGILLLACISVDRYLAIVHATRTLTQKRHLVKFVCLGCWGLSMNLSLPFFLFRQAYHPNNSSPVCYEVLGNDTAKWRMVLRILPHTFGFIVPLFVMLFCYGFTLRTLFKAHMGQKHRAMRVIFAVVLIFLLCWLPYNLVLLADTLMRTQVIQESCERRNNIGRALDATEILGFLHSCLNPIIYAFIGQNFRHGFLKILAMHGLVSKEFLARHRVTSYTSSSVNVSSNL
How it was run: (§2)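 Part of an 18-receptor CXC/CC chemokine receptor panel, each receptor run in β-arrestin recruitment assays in both agonist and antagonist modes.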

[7] = Tmax in Wistar rat at 2.41 mg/kg, po measured up to 4 hrs post dose; format: ADME, organism-based; details: in vivo
[8] = target: T5, CX3C chemokine receptor 1 (Homo sapiens, UniProt P49238); test: Antagonist activity at CX3CR1 (unknown origin); how it was run: as §1
T5 sequence (P49238 whole entry): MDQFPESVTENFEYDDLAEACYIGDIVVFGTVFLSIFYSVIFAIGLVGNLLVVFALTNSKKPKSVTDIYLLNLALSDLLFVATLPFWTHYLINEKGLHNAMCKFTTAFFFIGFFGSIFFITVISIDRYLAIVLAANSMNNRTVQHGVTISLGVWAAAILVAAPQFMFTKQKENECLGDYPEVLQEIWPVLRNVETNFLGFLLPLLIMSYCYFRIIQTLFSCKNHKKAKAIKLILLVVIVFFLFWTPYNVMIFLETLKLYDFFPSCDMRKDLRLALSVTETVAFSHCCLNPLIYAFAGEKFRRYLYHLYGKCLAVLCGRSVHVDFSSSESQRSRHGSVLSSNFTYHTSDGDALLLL

Blood = test: Dose normalized AUC (0 to 7 hrs) in Han-Wistar SOA rat model blood at 2 mg/kg administered via oral gavage by UPLC/MS/MS analysis; format: ADME, organism-based; details: in vivo
How it was run: (§3)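 Male Han-Wistar rats were given 2 mg/kg by oral gavage as a suspension in DMSO:1% methylcellulose (1:99). Blood (cardiac puncture, EDTA-K2, under isoflurane) and brains were collected at 0.25–7 h. Brain was homogenised in 3-fold PBS, samples were protein-precipitated and quantified by UPLC/MS/MS.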

Brain = test: Dose normalized AUC (0 to 7 hrs) in Han-Wistar SOA rat model brain at 2 mg/kg administered via oral gavage by UPLC/MS/MS analysis; format: ADME, organism-based; details: in vivo; how it was run: as §3
[9] = target: T6, C-C chemokine receptor type 9 (Homo sapiens, UniProt P51686); test: Agonist activity at CCR9 (unknown origin); how it was run: as §1
T6 sequence (P51686 whole entry): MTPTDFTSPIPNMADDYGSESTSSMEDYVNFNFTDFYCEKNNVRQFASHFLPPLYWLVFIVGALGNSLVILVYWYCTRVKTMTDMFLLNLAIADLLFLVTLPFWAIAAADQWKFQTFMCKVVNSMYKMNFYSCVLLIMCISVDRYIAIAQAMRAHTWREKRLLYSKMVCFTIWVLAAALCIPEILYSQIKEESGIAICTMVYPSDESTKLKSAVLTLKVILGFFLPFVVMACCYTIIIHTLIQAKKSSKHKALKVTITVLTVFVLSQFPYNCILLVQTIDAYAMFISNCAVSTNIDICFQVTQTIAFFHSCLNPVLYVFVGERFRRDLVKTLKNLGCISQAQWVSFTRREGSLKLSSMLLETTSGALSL

[10] = target: C-X-C chemokine receptor type 2 (Mus musculus, UniProt P35343); test: Antagonist activity at CXCR2 in C57 mouse whole blood assessed as inhibition of GROalpha-stimulated CD11b upregulation preincubated for 2 hr followed by GROalpha stimulation measured after 10 mins by FITC-staining based FACS analysis
C-X-C chemokine receptor type 2 (Mus musculus, UniProt P35343), sequence (P35343 whole entry): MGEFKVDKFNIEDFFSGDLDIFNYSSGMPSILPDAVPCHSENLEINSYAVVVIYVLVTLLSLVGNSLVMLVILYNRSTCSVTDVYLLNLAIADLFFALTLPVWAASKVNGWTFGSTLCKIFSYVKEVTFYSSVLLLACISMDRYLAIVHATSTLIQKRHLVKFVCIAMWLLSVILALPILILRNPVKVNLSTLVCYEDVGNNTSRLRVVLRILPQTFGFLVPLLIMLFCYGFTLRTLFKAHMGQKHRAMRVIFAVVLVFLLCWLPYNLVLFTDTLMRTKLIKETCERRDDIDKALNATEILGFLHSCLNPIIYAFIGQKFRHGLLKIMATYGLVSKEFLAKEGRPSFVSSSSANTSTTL

Rattus norvegicus = test: Dose normalized AUC (0 to infinity) in Wistar rat at 0.98 mg/kg, iv measured up to 4 hrs post dose; format: ADME, organism-based; details: in vivo
[11] = target: T6, C-C chemokine receptor type 9; test: Antagonist activity at CCR9 (unknown origin); how it was run: as §1
[12] = Tmax in dog at 1.29 mg/kg, po measured up to 4 hrs post dose; format: ADME, organism-based, Canis lupus familiaris; details: in vivo
[13] = target: T7, C-X-C chemokine receptor type 2 (Homo sapiens, UniProt P25025); test: Antagonist activity at TEV protease cleavage site linked GAL4-VP16-fused recombinant human CXCR2 expressed in cells assessed as inhibition of […] human CXCL1-stimulated beta-arrestin recruitment by CCF4-AM-fluorescence based FRET assay; format: cell-based; details: read-out: IC50
T7 sequence (P25025 whole entry): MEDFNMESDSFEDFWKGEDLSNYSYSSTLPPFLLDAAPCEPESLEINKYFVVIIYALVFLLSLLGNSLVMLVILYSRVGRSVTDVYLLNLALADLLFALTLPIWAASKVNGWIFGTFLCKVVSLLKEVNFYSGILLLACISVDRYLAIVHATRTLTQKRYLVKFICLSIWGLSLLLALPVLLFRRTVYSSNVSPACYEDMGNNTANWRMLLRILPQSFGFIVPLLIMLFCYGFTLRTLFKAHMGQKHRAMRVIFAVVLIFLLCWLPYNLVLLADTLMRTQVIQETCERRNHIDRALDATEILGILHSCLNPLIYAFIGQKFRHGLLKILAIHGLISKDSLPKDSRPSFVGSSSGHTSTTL
How it was run: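 Stable cell line expressing recombinant human CXCR2 linked to a TEV site and Gal4-VP16. Cells were starved 24 h at 37 °C, 5% CO2, then resuspended at ~200,000 cells/mL. They were given compound in DMSO (concentration-response), stimulated with 80 nM hCXCL1 and incubated overnight at 37 °C. CCF4-AM substrate was then added for 2 h at RT in the dark.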

[14] = Clearance in dog blood at 0.85 mg/kg, iv measured up to 4 hrs post dose; format: ADME, organism-based, Canis lupus familiaris
[15] = target: C-C chemokine receptor type 2 (Homo sapiens, UniProt P41597); test: Agonist activity at CCR2 (unknown origin); how it was run: as §1
C-C chemokine receptor type 2, sequence (P41597 whole entry): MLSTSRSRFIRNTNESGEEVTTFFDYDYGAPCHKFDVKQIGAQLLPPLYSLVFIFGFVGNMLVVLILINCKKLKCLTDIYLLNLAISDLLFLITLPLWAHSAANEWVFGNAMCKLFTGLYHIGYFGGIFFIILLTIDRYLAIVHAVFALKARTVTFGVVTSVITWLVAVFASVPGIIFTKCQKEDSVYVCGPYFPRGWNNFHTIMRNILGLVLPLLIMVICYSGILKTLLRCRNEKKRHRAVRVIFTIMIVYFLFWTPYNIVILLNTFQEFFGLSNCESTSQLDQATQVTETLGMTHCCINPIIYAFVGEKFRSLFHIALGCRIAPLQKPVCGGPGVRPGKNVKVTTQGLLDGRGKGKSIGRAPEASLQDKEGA

[16] = Volume of distribution at steady state in dog at 0.85 mg/kg, iv measured up to 4 hrs post dose; format: ADME, organism-based, Canis lupus familiaris; details: in vivo, read-out: Vdss
[17] = target: T3, C-X-C chemokine receptor type 4; test: Antagonist activity at CXCR4 (unknown origin); how it was run: as §1
[18] = target: T8, C-C chemokine receptor type 6 (Homo sapiens, UniProt P51684); test: Antagonist activity at CCR6 (unknown origin); how it was run: as §1
T8 sequence (P51684 whole entry): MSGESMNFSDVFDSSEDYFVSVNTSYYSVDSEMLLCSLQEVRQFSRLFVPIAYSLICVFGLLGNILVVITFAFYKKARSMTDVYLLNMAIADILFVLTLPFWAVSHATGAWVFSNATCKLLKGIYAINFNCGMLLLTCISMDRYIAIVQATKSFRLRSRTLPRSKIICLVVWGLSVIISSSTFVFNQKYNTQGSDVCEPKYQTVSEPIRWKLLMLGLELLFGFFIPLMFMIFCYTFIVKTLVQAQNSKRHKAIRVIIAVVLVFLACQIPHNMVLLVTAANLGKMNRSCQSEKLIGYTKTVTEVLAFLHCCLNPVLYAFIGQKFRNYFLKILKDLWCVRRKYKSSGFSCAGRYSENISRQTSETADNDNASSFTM

[19] = target: T9, Atypical chemokine receptor 3 (Homo sapiens, UniProt P25106); test: Antagonist activity at CXCR7 (unknown origin); how it was run: as §1
T9 sequence (P25106 whole entry): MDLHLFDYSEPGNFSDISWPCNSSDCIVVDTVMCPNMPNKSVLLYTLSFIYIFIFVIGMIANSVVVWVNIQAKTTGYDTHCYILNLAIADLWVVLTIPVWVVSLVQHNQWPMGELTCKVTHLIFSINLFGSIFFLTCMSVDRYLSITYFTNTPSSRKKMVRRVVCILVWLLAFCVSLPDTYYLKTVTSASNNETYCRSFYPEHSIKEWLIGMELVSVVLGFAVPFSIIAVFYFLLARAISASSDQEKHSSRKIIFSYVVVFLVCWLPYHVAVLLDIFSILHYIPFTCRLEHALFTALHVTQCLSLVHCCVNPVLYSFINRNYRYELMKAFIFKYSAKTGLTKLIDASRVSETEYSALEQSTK

[20] = target: T2, C-C chemokine receptor type 4; test: Antagonist activity at CCR4 (unknown origin); how it was run: as §1
[21] = target: T9, Atypical chemokine receptor 3; test: Agonist activity at CXCR7 (unknown origin); how it was run: as §1
[22] = target: T4, C-X-C chemokine receptor type 1; test: Agonist activity at CXCR1 (unknown origin); how it was run: as §2
[23] = target: C-X-C chemokine receptor type 5 (Homo sapiens, UniProt P32302); test: Agonist activity at CXCR5 (unknown origin); how it was run: as §1
C-X-C chemokine receptor type 5, sequence (P32302 whole entry): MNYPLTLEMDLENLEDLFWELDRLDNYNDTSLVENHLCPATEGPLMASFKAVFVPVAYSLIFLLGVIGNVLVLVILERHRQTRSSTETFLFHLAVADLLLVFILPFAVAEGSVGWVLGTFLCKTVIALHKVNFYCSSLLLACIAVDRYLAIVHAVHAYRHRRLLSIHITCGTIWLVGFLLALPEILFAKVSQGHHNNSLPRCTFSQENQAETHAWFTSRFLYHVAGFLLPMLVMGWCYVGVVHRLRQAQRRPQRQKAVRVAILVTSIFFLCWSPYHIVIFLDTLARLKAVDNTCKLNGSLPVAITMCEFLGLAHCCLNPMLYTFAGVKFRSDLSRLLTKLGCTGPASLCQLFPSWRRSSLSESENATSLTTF

[24] = Passive permeability in MDCK2-MDR1 cells transduced with BacMam2-BCRP at 3 uM after 90 mins by Transwell assay; format: ADME, cell-based, Canis lupus familiaris, MDCK-MDR1; details: dog; read-out: permeability
How it was run: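 MDCKII-MDR1 cells transduced with BacMam2-BCRP and grown in Transwells. Compound at 3 μM, in duplicate, was incubated 90 min A→B (and B→A) with and without GF120918 (5 μM, dual P-gp/BCRP inhibitor). Passive permeability (Pexact, nm/s) was calculated by an equation from earlier work. The permeability ratio is A→B permeability with GF120918 over A→B permeability without it.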

[25] = Fraction unbound in Han-Wistar SOA rat model brain at 2 mg/kg administered via oral gavage by UPLC/MS/MS analysis; format: ADME, organism-based
[26] = target: T8, C-C chemokine receptor type 6; test: Agonist activity at CCR6 (unknown origin); how it was run: as §1
[27] = target: C-C chemokine receptor type 7 (Homo sapiens, UniProt P32248); test: Antagonist activity at CCR7 (unknown origin); how it was run: as §1
C-C chemokine receptor type 7, sequence (P32248 whole entry): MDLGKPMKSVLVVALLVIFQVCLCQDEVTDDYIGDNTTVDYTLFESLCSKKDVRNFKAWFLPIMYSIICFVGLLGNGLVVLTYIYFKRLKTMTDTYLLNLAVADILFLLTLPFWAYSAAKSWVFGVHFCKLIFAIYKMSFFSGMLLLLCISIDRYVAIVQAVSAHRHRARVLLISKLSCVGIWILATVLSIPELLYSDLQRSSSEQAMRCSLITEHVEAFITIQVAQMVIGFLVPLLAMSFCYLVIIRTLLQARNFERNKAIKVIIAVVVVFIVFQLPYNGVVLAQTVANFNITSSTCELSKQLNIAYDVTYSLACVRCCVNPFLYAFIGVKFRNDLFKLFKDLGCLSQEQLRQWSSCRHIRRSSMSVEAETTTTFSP

[28] = target: T5, CX3C chemokine receptor 1; test: Agonist activity at CX3CR1 (unknown origin); how it was run: as §1

T1 sequence (P51677 whole entry): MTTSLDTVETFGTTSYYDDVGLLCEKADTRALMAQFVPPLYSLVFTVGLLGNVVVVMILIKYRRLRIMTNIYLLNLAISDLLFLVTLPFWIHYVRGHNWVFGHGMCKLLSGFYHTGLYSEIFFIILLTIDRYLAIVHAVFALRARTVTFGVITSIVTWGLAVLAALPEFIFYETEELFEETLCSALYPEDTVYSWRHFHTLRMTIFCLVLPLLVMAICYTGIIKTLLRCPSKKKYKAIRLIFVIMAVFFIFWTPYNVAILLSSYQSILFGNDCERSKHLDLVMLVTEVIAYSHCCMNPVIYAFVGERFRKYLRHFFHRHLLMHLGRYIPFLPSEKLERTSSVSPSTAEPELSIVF

CC1=CCC[C@H]1NC(=O)Nc1ccc(Cl)c(S(=O)(=O)[C@@]2(C)CCOC2)c1O
EC50 [1]: > 10 µM | IC50 [2]: > 10 µM | EC50 [3]: > 10 µM | Kp [4]: 0.14 | EC50 [5]: > 10 µM | IC50 [6]: 3.8 µM | Tmax [7]: 1 h | IC50 [8]: > 10 µM | AUC/dose (Blood): 651 ng·h/mL/mg/kg | AUC/dose (Brain): 87.7 ng·h/g/mg/kg | EC50 [9]: > 10 µM | IC50 [10]: 0.0059 µM | AUC/dose (Rattus norvegicus): 1829 ng·h/mL/mg/kg | IC50 [11]: > 10 µM | Tmax [12]: 1.1 h | IC50 [13]: 0.0052 µM | clearance [14]: 5.6 mL/min/kg | EC50 [15]: > 10 µM | Vd [16]: 0.88 L/kg | IC50 [17]: > 10 µM | IC50 [18]: > 10 µM | IC50 [19]: > 10 µM | IC50 [20]: > 10 µM | EC50 [21]: > 10 µM | EC50 [22]: > 10 µM | EC50 [23]: > 10 µM | Papp at 1.5 h, 3 µM [24]: 25.4 ×10⁻⁶ cm/s | fraction unbound [25]: 0.123 | EC50 [26]: > 10 µM | IC50 [27]: > 10 µM | EC50 [28]: > 10 µM

— ChEMBL document CHEMBL4033786, “Discovery of Novel 1-Cyclopentenyl-3-phenylureas as Selective, Brain Penetrant, and Orally Bioavailable CXCR2 Antagonists” (J Med Chem, 2018)
